We go through 25 molecules from ChEMBL document CHEMBL1156921, “Synthesis and anti-leishmanial activity of heterocyclic betulin derivatives” (Bioorg Med Chem, 2010).

Data set [1] has as its system Leishmania donovani. In words: Antiparasitic activity against Leishmania donovani MHOM/SD/1962/1S-Cl2d axenic amastigotes at 50 uM by alamar blue assay. The format is functional. (Alamar Blue is a resazurin reagent that responds to reducing activity.)
Data set [2] is described as follows: Cytotoxicity against human THP1 cells at 50 uM after 48 hrs by alamar blue assay. The following applies: THP-1 cells, read-out: INH. The format is cell-based. Put shortly:
(§1)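 THP-1 cells in complete RPMI-1640, 10% FCS, added to compounds in medium with DMSO, triplicate, 48 h at 37 °C, 5% CO2; alamarBlue added, 3 h further incubation, fluorescence ex 544/em 590 nm; % growth inhibition.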

A short description of data set [3]: Cytotoxicity against human THP1 cells at 12.5 uM after 48 hrs by alamar blue assay. The data set is classed as cell-based. To be noted: THP-1 cells, read-out: INH. Put shortly:
as §1

Data set [4] in a line: Cytotoxicity against human THP1 cells at 25 uM after 48 hrs by alamar blue assay. The format is cell-based. The following applies: THP-1 cells, read-out: INH. The method in brief:
as §1

Data set [5] relates to Leishmania donovani. In words: Antiparasitic activity against Leishmania donovani MHOM/SD/1962/1S-Cl2d amastigotes in human THP1 cells at 12.5 uM after 48 hrs by microplate reader. The format is functional. The following applies: THP-1, 48 h.
For data set [6], the system named is Leishmania donovani. In words: Antiparasitic activity against Leishmania donovani MHOM/SD/1962/1S-Cl2d amastigotes in human THP1 cells at 25 uM after 48 hrs by microplate reader. The data set is classed as functional. The following applies: THP-1, 48 h.
In data set [7] the test system is Leishmania donovani. The data set is described as follows: Antiparasitic activity against Leishmania donovani MHOM/SD/1962/1S-Cl2d amastigotes in human THP1 cells at 50 uM after 48 hrs by microplate reader. The data set is classed as functional. To be noted: THP-1, 48 h.
Data set [8] relates to Leishmania donovani. In words: Antiparasitic activity against Leishmania donovani MHOM/SD/1962/1S-Cl2d axenic amastigotes at 15 uM by alamar blue assay. The data set is classed as functional.
Data set [9] has as its system Leishmania donovani. In words: Antiparasitic activity against Leishmania donovani MHOM/SD/1962/1S-Cl2d axenic amastigotes at 1 uM by alamar blue assay. The format is functional.
Data set [10] is described as follows: Toxicity against peritoneal macrophages assessed as survival induces at 68 uM. The data set is classed as cell-based, Peritoneal macrophage cell. To be noted: read-out: Survival.
Data set [11] relates to Leishmania amazonensis. The data set is described as follows: Antiparasitic activity against Leishmania amazonensis assessed as survival index at 68 uM. The data set is classed as functional.
Data set [12] relates to Leishmania amazonensis. The data set is described as follows: Antiparasitic activity against Leishmania amazonensis assessed as survival index at 136 uM. The format is functional.
Data set [13] can be described thus: Toxicity against peritoneal macrophages assessed as survival induces at 136 uM. The format is cell-based, Peritoneal macrophage cell. The following applies: read-out: Survival.
For data set [14], the system named is Leishmania donovani. In words: Antileishmanial activity against Leishmania donovani amastigotes. The data set is classed as functional, organism-based.
Data set [15] relates to Leishmania donovani. The data set is described as follows: Antileishmanial activity against Leishmania donovani infected golden hamster assessed as reduction of parasite burden at 10 mg/kg after 6 weeks. The format is functional. The arrangement: scale not given: the % may be the effect or the level left.
Data set [16] concerns Leishmania donovani. The data set is described as follows: Antileishmanial activity against Leishmania donovani promastigotes. The data set is classed as functional, organism-based.

A value given as a limit tells only on which side of the number the result lay.

As a reminder, the inhibition is the share of the control response that was lost under treatment. In the data set with Leishmania donovani [1], `CC(C)[C@@]12CC[C@]3(COC(=O)c4ccccc4)CC[C@]4(C)C(=C31)[C@H](C[C@@H]1[C@@]3(C)CC[C@H](OC(=O)c5ccccc5)C(C)(C)[C@@H]3CC[C@]14C)n1c(=O)n(-c3ccccc3)c(=O)n12` gave an inhibition at 50 µM of 0%.
Still for that read-out and setting: as for `CC(=O)OC[C@]12CC[C@]3(C(C)C)C1=C1[C@H](C[C@@H]4[C@@]5(C)CC[C@H](OC(C)=O)C(C)(C)[C@@H]5CC[C@@]4(C)[C@]1(C)CC2)n1c(=O)n(-c2cccc([N+](=O)[O-])c2)c(=O)n13`, the figure is 30%; as for `CC(C)[C@@]12CC[C@]3(CO)CC[C@]4(C)C(=C31)[C@H](C[C@@H]1[C@@]3(C)CC[C@H](O)C(C)(C)[C@@H]3CC[C@]14C)n1c(=O)n(C)c(=O)n12`, 50%.
Consider `CC(=O)OC[C@]12CC[C@]3(C(C)C)C1=C1[C@H](C[C@@H]4[C@@]5(C)CC[C@H](OC(C)=O)C(C)(C)[C@@H]5CC[C@@]4(C)[C@]1(C)CC2)n1c(=O)[nH]c(=O)n13`, for which the cytotoxicity at 48 h, 50 µM in [2] is 97%. For the same molecule, the cytotoxicity at 48 h, 12.5 µM in [3] came to 0%. For the same molecule, the cytotoxicity at 48 h, 25 µM in data set [4] turned out to be 2.4%. This molecule gave an inhibition at 12.5 µM in the data set on Leishmania donovani [5] of 4.8%. Besides, the inhibition at 50 µM in the data set on Leishmania donovani [1] came out at 88%. The inhibition at 25 µM in the data set on Leishmania donovani [6] came to 55%.
For `CC(=O)OC[C@]12CC[C@]3(C(C)C)C1=C1[C@H](C[C@@H]4[C@@]5(C)CC[C@H](OC(C)=O)C(C)(C)[C@@H]5CC[C@@]4(C)[C@]1(C)CC2)n1c(=O)n(-c2ccc4c(c2)CCC4)c(=O)n13`, the inhibition at 50 µM in the data set on Leishmania donovani [1] came to 23%.
For `CC(=O)OC[C@]12CC[C@]3(C(C)C)C1=C1[C@H](C[C@@H]4[C@@]5(C)CC[C@H](OC(C)=O)C(C)(C)[C@@H]5CC[C@@]4(C)[C@]1(C)CC2)n1c(=O)n(C)c(=O)n13`, the cytotoxicity at 48 h, 50 µM in data set [2] was determined as 94%. The cytotoxicity at 48 h, 12.5 µM in [3] came to 39%. In addition, the cytotoxicity at 48 h, 25 µM in data set [4] came to 78%. The inhibition at 12.5 µM in the data set on Leishmania donovani [5] was 60%. Also, the inhibition at 50 µM in the data set with Leishmania donovani [1] amounted to 98%.
In the case of `CC(C)[C@@]12CC[C@]3(COC(=O)C4CCCCC4)CC[C@]4(C)C(=C31)[C@H](C[C@@H]1[C@@]3(C)CC[C@H](OC(=O)C5CCCCC5)C(C)(C)[C@@H]3CC[C@]14C)n1c(=O)n(C(C)(C)C)c(=O)n12`, in the data set with Leishmania donovani [1], testing at 50 µM gave an inhibition of 4.8%.
`CC(=O)OC[C@]12CC[C@]3(C(C)C)C1=C1[C@H](C[C@@H]4[C@@]5(C)CC[C@H](OC(C)=O)C(C)(C)[C@@H]5CC[C@@]4(C)[C@]1(C)CC2)n1c(=O)n(Cc2ccccc2)c(=O)n13`: 50 µM produced 25% inhibition in the data set with Leishmania donovani [1].
`COc1cccc(-n2c(=O)n3n(c2=O)[C@]2(C(C)C)CC[C@]4(COC(C)=O)CC[C@]5(C)C(=C42)[C@@H]3C[C@@H]2[C@@]3(C)CC[C@H](OC(C)=O)C(C)(C)[C@@H]3CC[C@]25C)c1` came in with an inhibition at 50 µM in the data set with Leishmania donovani [1] of 44%.
The same measure, in the same setting: as for `CC(=O)OC[C@]12CC[C@]3(C(C)C)C1=C1[C@H](C[C@@H]4[C@@]5(C)CC[C@H](OC(C)=O)C(C)(C)[C@@H]5CC[C@@]4(C)[C@]1(C)CC2)n1c(=O)n(-c2ccc(F)cc2)c(=O)n13`, the figure is 48%.
Molecule `CC(=O)OC[C@]12CC[C@]3(C(C)C)C1=C1[C@H](C[C@@H]4[C@@]5(C)CC[C@H](OC(C)=O)C(C)(C)[C@@H]5CC[C@@]4(C)[C@]1(C)CC2)n1c(=O)n(-c2ccc(Cl)cc2)c(=O)n13` came in with an inhibition at 50 µM in the data set with Leishmania donovani [1] of 30%.
Consider `CC(=O)OC[C@]12CC[C@]3(C(C)C)C1=C1[C@H](C[C@@H]4[C@@]5(C)CC[C@H](OC(C)=O)C(C)(C)[C@@H]5CC[C@@]4(C)[C@]1(C)CC2)n1c(=O)n(-c2ccc(C(C)=O)cc2)c(=O)n13`, for which the inhibition at 50 µM in the data set with Leishmania donovani [1] was 45%.
Same read-out and setting: the value for `CC(=O)OC[C@]12CC[C@]3(C(C)C)C1=C1[C@H](C[C@@H]4[C@@]5(C)CC[C@H](OC(C)=O)C(C)(C)[C@@H]5CC[C@@]4(C)[C@]1(C)CC2)n1c(=O)n(-c2cccc4ccccc24)c(=O)n13` was 58%; that for `CC(=O)OC[C@]12CC[C@]3(C(C)C)C1=C1[C@H](C[C@@H]4[C@@]5(C)CC[C@H](OC(C)=O)C(C)(C)[C@@H]5CC[C@@]4(C)[C@]1(C)CC2)n1c(=O)n(-c2ccccc2)c(=O)n13` was 36%; that for `CC(C)[C@@]12CC[C@]3(CO)CC[C@]4(C)C(=C31)[C@H](C[C@@H]1[C@@]3(C)CC[C@H](O)C(C)(C)[C@@H]3CC[C@]14C)n1c(=O)n(-c3ccccc3)c(=O)n12` was 48%.
For the molecule `CCCCn1c(=O)n2n(c1=O)[C@]1(C(C)C)CC[C@]3(COC(C)=O)CC[C@]4(C)C(=C31)[C@@H]2C[C@@H]1[C@@]2(C)CC[C@H](OC(C)=O)C(C)(C)[C@@H]2CC[C@]14C`, 50 µM produced 49% inhibition in the data set with Leishmania donovani [1].
With `CCn1c(=O)n2n(c1=O)[C@]1(C(C)C)CC[C@]3(COC(C)=O)CC[C@]4(C)C(=C31)[C@@H]2C[C@@H]1[C@@]2(C)CC[C@H](OC(C)=O)C(C)(C)[C@@H]2CC[C@]14C`, the cytotoxicity at 48 h, 50 µM in data set [2] is 48%. The cytotoxicity at 48 h, 12.5 µM in data set [3] worked out at 8.5%. The cytotoxicity at 48 h, 25 µM in data set [4] stood at 13%. Further, at 12.5 µM the inhibition in the data set with Leishmania donovani [5] was 0%. In the data set with Leishmania donovani [1], the inhibition at 50 µM is 88%. The inhibition at 25 µM with Leishmania donovani [6] was found to be 53%.
Regarding `CCC(=O)OC[C@]12CC[C@]3(C(C)C)C1=C1[C@H](C[C@@H]4[C@@]5(C)CC[C@H](OC(=O)CC)C(C)(C)[C@@H]5CC[C@@]4(C)[C@]1(C)CC2)n1c(=O)n(C)c(=O)n13`, the inhibition at 50 µM in the data set on Leishmania donovani [7] was determined as 83%; in the data set on Leishmania donovani [1], 93%. Besides, the cytotoxicity at 48 h, 50 µM in data set [2] turned out to be 16%. Moreover, the cytotoxicity at 48 h, 12.5 µM in [3] stood at 5%. Moreover, in data set [4], the cytotoxicity at 48 h, 25 µM worked out at 15%. Moreover, testing at 12.5 µM in the data set on Leishmania donovani [5] gave an inhibition of 18%. For the same molecule, in the data set on Leishmania donovani [6], testing at 25 µM gave an inhibition of 55%.
The molecule `CCCC(=O)OC[C@]12CC[C@]3(C(C)C)C1=C1[C@H](C[C@@H]4[C@@]5(C)CC[C@H](OC(=O)CCC)C(C)(C)[C@@H]5CC[C@@]4(C)[C@]1(C)CC2)n1c(=O)n(C)c(=O)n13` came in with an inhibition at 15 µM in the data set with Leishmania donovani [8] of 26%.
Take `CC(C)[C@@]12CC[C@]3(COC(=O)C4CCCCC4)CC[C@]4(C)C(=C31)[C@H](C[C@@H]1[C@@]3(C)CC[C@H](OC(=O)C5CCCCC5)C(C)(C)[C@@H]3CC[C@]14C)n1c(=O)n(C)c(=O)n12`: 50 µM produced 5.5% inhibition with Leishmania donovani [1].
On the same count and under the same terms, the value for `CC(C)[C@@]12CC[C@]3(COC(=O)c4ccccc4)CC[C@]4(C)C(=C31)[C@H](C[C@@H]1[C@@]3(C)CC[C@H](OC(=O)c5ccccc5)C(C)(C)[C@@H]3CC[C@]14C)n1c(=O)n(C)c(=O)n12` was 0%.
The molecule `CC(C)C(=O)OC[C@]12CC[C@]3(C(C)C)C1=C1[C@H](C[C@@H]4[C@@]5(C)CC[C@H](OC(=O)C(C)C)C(C)(C)[C@@H]5CC[C@@]4(C)[C@]1(C)CC2)n1c(=O)n(C)c(=O)n13` gave an inhibition at 15 µM in the data set with Leishmania donovani [8] of 19%.
In turn, `C[C@@H]1[C@H](O)[C@@H](C)/C=C/C=C/C=C/C=C/C=C/C=C/C=C/[C@H](O[C@@H]2O[C@H](C)[C@@H](O)[C@H](N)[C@@H]2O)C[C@@H]2O[C@](O)(C[C@@H](O)C[C@@H](O)[C@H](O)CC[C@@H](O)C[C@@H](O)CC(=O)O[C@H]1C)C[C@H](O)[C@H]2C(=O)O` [AMPHOTERICIN B] had an inhibition at 1 µM in the data set on Leishmania donovani [9] greater than 90%.
`C=C(C)[C@@H]1CC[C@]2(C=O)CC[C@]3(C)[C@H](CC[C@@H]4[C@@]5(C)CC[C@H](O)C(C)(C)[C@@H]5CC[C@]43C)[C@@H]12` [BETULINALDEHYDE]: the viability at 68 µM in [10] was 80%. Besides, the survival at 68 µM with Leishmania amazonensis [11] is 42%. The survival at 136 µM in the data set with Leishmania amazonensis [12] is 12%. Further, the viability at 136 µM in data set [13] came to 70%.
Usually IC50 stands for the concentration that inhibits the measured activity by half. Take `C=C(C)[C@@H]1CC[C@]2(C(=O)O)CC[C@]3(C)[C@H](CC[C@@H]4[C@@]5(C)CC[C@H](O)C(C)(C)[C@@H]5CC[C@]43C)[C@@H]12` [BETULINIC ACID]: the figures for the IC50 with Leishmania donovani [14] and in the data set on Leishmania donovani [16] were 4.1 µM and 2.6 µM, respectively. Besides, the Activity with Leishmania donovani [15] is 92%.
